From PubChem BioAssay
PTK2B oligo ant = antagonists of Pyk2 self-association, primary screen, Q293 cells, FERM NanoBiT luminescence, HTS. Protein-tyrosine kinase 2-beta (Homo sapiens), Q14289. active compounds read low. z-score (the deposit names both 25 µM and 10 µM). 99,000 tested, 0.83% active;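 active = Z-score of -3 or lower, scaled per plate to the spread of control and sample wells; inactive = z-score above -3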;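 note: negative z-score means lost luminescence so less FERM oligomerization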
PostGolgi ctrl = growth inhibition of yeast control strain, primary screen, counter-screen for post-Golgi transport modulator project | efflux-deficient yeast background strain, growth absorbance A615, 16 h | inhibition, % at 10 µM | 98,000 tested, 5% active | AID 738, 2007
E coli WT exp = growth inhibitors of wild-type E. coli, primary screen, strain BW25113, expanded library, OD600 | growth inhibition, % at 100 µM | 98,000 tested, 0.15% active | OD600 absorbance;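 active = growth inhibition above about 50% at one test dose, limit read from the data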;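 note: growth measured after 20 h incubation at 37 °C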
Cav32 inh = Cav3.2 calcium influx blockers – cell-based, Fluo-4 calcium fluorescence, FDSS, MLSMR library, primary screen | Voltage-dependent T-type calcium channel subunit alpha-1H (Homo sapiens), O95180 | Cav3.2-expressing cells; active compounds read low | B-score at 10 µM | 100,000 tested, 4% active;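 active = single-dose well whose peak fluorescence ratio is a statistical outlier from its plate by either plate-standardised score or position-corrected B-score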
Ecoli tolC = growth inhibitors of E. coli tolC mutant, primary screen, strain BW25113 ΔtolC::kan, 384-well | OD615 | growth inhibition, % at 10 µM (by protocol) | 65,000 tested, 2.2% active;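 active = growth inhibition at or above a cutoff equal to the mean over every tested compound plus 3 SD, cut at about 60% in these data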;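 note: growth measured after 20 h incubation at 37 °C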
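Test system: tolC-deleted E. coli BW25113 | Medium: LB with kanamycin 50 µg/mL | Compound dosing: Single concentration, 10 µM final per compound | Schedule: 37 °C, 20 h exposure | Measured by: OD at 615 nm | Evaluation: Percent growth inhibition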
PostGolgi yeast = phenotypic screen on post-Golgi transport, primary screen | post-Golgi transport phenotypic cell assay | AID 739, 2007 | 98,000 tested, 0.9% active | inhibition, % at 10 µM;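 note: yeast cells grown in 1536-well plates; yeast grown about 18 h at 30C before absorbance read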
Numbers without * were called inactive; . = no result shown. A selection: hits, their analogues and other compounds. The true share with any hit is near 8.7%. Cut-off read from the data, not from the text of the source, unless noted: active = inhibition above about 30%; inactive = the rest.

SMILES	PTK2B oligo ant	PostGolgi ctrl	E coli WT exp	Cav32 inh	Ecoli tolC	PostGolgi yeast
Cc1ccc(S(=O)(=O)/N=C2/C=C(Sc3ncn[nH]3)C(=O)c3ccccc32)cc1	-3.2*	.	.	.	.	.
Cc1onc(-c2ccccc2Cl)c1C(=O)Nc1ccc(F)c(F)c1	-0.84	20	-4	-4.1*	19	0
COC(=O)CSc1nnc(CNc2ccc(Cl)cc2)n1-c1ccccc1	1.3	65*	3	-0.2	.	63*
Cc1ccc(O)c(-c2cc(C(F)(F)F)[nH]n2)c1	-2.3	7	36	-0.047	.	0
Cc1ccc(CC(=O)N2CCN(c3cccc(C(F)(F)F)c3)CC2)cc1	-0.21	20	-4	-5.4*	.	0
CCC(C)Nc1nc(-c2cccc(OC)c2O)nc2ccccc12 (stereo not drawn)	-2.2	72*	-9	0.66	12	25
CN(Cc1ccccc1)S(=O)(=O)c1ccc(Cl)c(C(=O)NCc2ccc3c(c2)OCO3)c1	-0.35	.	.	.	.	.
CCn1c(CNc2ccc(C(=O)O)cc2)nc2ccccc21	0.52	11	-2	0.78	.	39*
O=C(CSc1nnc(Cc2ccccc2)o1)N1CCCc2ccccc21	0.22	12	-1	-3.9*	24	-3
COc1ccc(-c2cc3nc4c(c(N5CCC6(CC5)OCCO6)n3n2)CCCC4)cc1	.	.	.	.	65*	.
CCCOn1c(OCC(C)C)nc2ccccc2c1=O	0.35	15	9	-5*	26	-2
Cc1ccccc1Nc1nc(N)nc(CSc2nc3ccccc3c(=O)n2C)n1	-3.1*	8	3	0.37	.	1
Cc1ccc(C(=O)NC(=S)Nc2ccccc2C(F)(F)F)cc1	-0.3	4	-5	-1.1	.	2
Cc1cc(NC(=O)NC2CCCN2S(=O)(=O)c2ccc(Cl)cc2)no1 (stereo not drawn)	-0.32	13	1	0.27	-6	5
CCNc1nc(ON=C(C)C)nc(N(C)C)n1	0.55	.	.	.	.	.
Cc1ccc(-c2[nH]nc(N)c2N=Nc2ccccc2C)cc1	-1.7	63*	1	0.88	.	54*
Cc1nc(SCC(=O)N2CCN(c3ccccc3)CC2)c2oc3ccccc3c2n1	0.42	35*	-4	-0.4	46	0
CCn1cc(Br)c(C(=O)N(C)Cc2ccccc2)n1	2.5	0	2	1	2	-1
CCSc1nc(N2CCCCC2)c2c(c1C#N)CCCC2	-0.73	8	3	-0.056	.	-5
Cn1cccc1C(=O)C(=O)Nc1cccc(Cl)c1Cl	0.46	12	-4	0.57	.	-6
CCNc1nc(NC(C)C)nc(N(C#N)Cc2ccccc2)n1	-2.4	22	1	.	67*	-4
COc1ccc(C(=O)Nc2ccc(S(=O)(=O)NC(C)=O)cc2)cc1	0.91	36*	-4	0.046	-5	-8
Cc1ccc(S(=O)(=O)N(CC(=O)O)Cc2ccccc2F)cc1	0.29	2	5	0.029	8	-7
COc1ccccc1N1CCN(C(=O)c2ccc3nc(-c4ccco4)c(-c4ccco4)nc3c2)CC1	-2.8	.	.	-6.2*	21	.
CCCC(=O)c1c(C)c2ccccc2n1C	0.13	-4	0	-0.37	6	8
SMILES	PTK2B oligo ant	PostGolgi ctrl	E coli WT exp	Cav32 inh	Ecoli tolC	PostGolgi yeast
COc1ccc2c(c1)CCc1c(C(=O)Nc3c(C)nn(Cc4ccccc4)c3C)noc1-2	-1.1	10	-5	0.12	.	2
N#Cc1c(N)n[nH]c1CCCN	0.27	2	-1	-0.0089	.	-1
COc1ccc(C(=O)N(Cc2ccccc2)Cc2cc3cc4c(cc3[nH]c2=O)OCCO4)cc1	-2.8	23	-7	-2.9	.	-1
CCCCCCn1c(=O)c(-c2ccccc2)c(O)c2ccccc21	-0.05	38*	-1	-7.1*	.	-5
CC(=O)Nc1c(O)nc(SCC(=O)Nc2ccc(C(C)=O)cc2)[nH]c1=O	0.66	10	4	0.54	-10	4
CN(C)C=Nc1c(Br)cc(Br)c2nonc12	1.4	6	-11	-4.2*	-8	14
CCN(CC)c1ccc2c(Cl)c(Br)c(=O)oc2c1	-1.5	10	3	-6.4*	42	4
CCOC(=O)c1c(-c2ccccc2)nc2ccccn12	-0.7	12	6	0.029	.	5
Cc1nn(-c2ccccc2)c2c1C1(C(=O)N3c4c(cccc41)C(C)CC3(C)C)C(C#N)=C(N)O2 (stereo not drawn)	-2.2	11	3	-2.3	.	2
CCOC(=O)/C=C1\SCC(=O)N1CC(O)CN1C(=O)CS/C1=C\C(=O)OCC	-0.03	-1	-9	1.3	-4	4
N#CC(C(=O)NCCc1ccccc1)c1nc2ccccc2nc1N1CCOCC1 (stereo not drawn)	-1	23	-5	0.67	.	15
COCCNC(=O)Cn1cnc2c1c(=O)n(C)c(=O)n2C	-0.57	0	5	-5.3*	-3	-1
CC(C(=O)N1CCCc2ccccc21)N1CCN(S(=O)(=O)c2ccccc2F)CC1 (stereo not drawn)	-0.13	15	-1	0.35	.	2
CCCc1cc(C(=O)Nc2ccccc2C(=O)OC)no1	.	19	3	0.39	20	3
Cc1nn(-c2ccccc2)c(/N=C/c2ccc(O)cc2)c1-c1ccccc1	-0.44	.	.	.	.	.
O=C(NNC1=C(C(=O)C(F)(F)F)CCC1)c1ccccc1O	-1.7	1	18	-6.3*	.	3
CC(C)(O)C#Cc1ccc(C(=O)NCc2ccccc2)s1	1.3	.	.	1.2	.	.
CCOC(=O)C1=C(C)NC(=O)NC1c1ccc(Br)s1 (stereo not drawn)	-0.57	9	-8	-0.21	18	-3
Cc1ccccc1NC(=S)NC(NC(=O)C(C)(C)C)C(Cl)(Cl)Cl (stereo not drawn)	-0.94	22	1	-0.8	.	-2
CCc1ccc(/C=C/C(=O)C2C(=O)c3ccccc3C2=O)cc1	-0.34	-9	8	-3.8*	.	0
c1ccc(CCN2CCN(c3ncnc4c3cnn4-c3ccccc3)CC2)cc1	-0.91	12	-23	3	66*	-3
CCn1c2ccccc2c2nc3cc(OC)c(OC)cc3nc21	-0.74	24	-15	-0.72	2	24
CN1C(=O)NC(c2cccc(O)c2)C(C(=O)c2cccs2)C1(O)C(F)(F)F (stereo not drawn)	0.27	3	75*	-0.062	42	-10
